From ChEMBL document CHEMBL3232844, “Synthesis and structure activity relationships of schweinfurthin indoles” (2014)

What was measured:
Format in all cases: functional
CAKI-1 = assay: Cytotoxicity against human Caki1 cells
Method in brief: (§1)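 Tested in a 60-cell-line human tumor panel screen; the read-out is growth inhibition, reported as GI50 for each cell line.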

COLO 205 = assay: Cytotoxicity against human COLO205 cells; method in brief: as §1
SN12C = assay: Cytotoxicity against human SN12C cells; method in brief: as §1
DU-145 = assay: Cytotoxicity against human DU145 cells; method in brief: as §1
[1] = Cytotoxicity against human UACC62 cells
Method in brief: (§2)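 Cell line run as part of the 60-cell-line screening panel; growth inhibition was reported as a GI50 for each line.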

HT-29 = assay: Cytotoxicity against human HT-29 cells; method in brief: as §1
SF-295 = assay: Cytotoxicity against human SF295 cells; method in brief: as §1
IGROV-1 = assay: Cytotoxicity against human IGROV1 cells; method in brief: as §1
[2] = Cytotoxicity against human UACC257 cells; method in brief: as §2
MDA-MB-435 = assay: Cytotoxicity against human MDA-MB-435 cells; method in brief: as §1
MCF7 = assay: Cytotoxicity against human MCF7 cells; method in brief: as §1
SK-MEL-5 = assay: Cytotoxicity against human SK-MEL-5 cells; method in brief: as §1
SR = assay: Cytotoxicity against human SR cells; method in brief: as §2
LOX IMVI = assay: Cytotoxicity against human LOXIMVI cells; method in brief: as §1
CCRF-CEM = assay: Cytotoxicity against human CCRF-CEM cells
BT-549 = assay: Cytotoxicity against human BT549 cells; method in brief: as §1
T47D = assay: Cytotoxicity against human T47D cells; method in brief: as §2
A498 = assay: Cytotoxicity against human A498 cells; method in brief: as §1
MDA-MB-231 = assay: Cytotoxicity against human MDA-MB-231 cells; method in brief: as §1
SK-MEL-2 = assay: Cytotoxicity against human SK-MEL-2 cells; method in brief: as §1
MOLT-4 = assay: Cytotoxicity against human MOLT4 cells; method in brief: as §1
786-0 = assay: Cytotoxicity against human 786-0 cells; method in brief: as §1
HCC 2998 = assay: Cytotoxicity against human HCC2998 cells; method in brief: as §1
SNB-75 = assay: Cytotoxicity against human SNB75 cells; method in brief: as §2
SK-OV-3 = assay: Cytotoxicity against human SKOV3 cells; method in brief: as §1
ACHN = assay: Cytotoxicity against human ACHN cells; method in brief: as §1
[3] = Cytotoxicity against human OVCAR4 cells; method in brief: as §1
U-251 = assay: Cytotoxicity against human U251 cells; method in brief: as §2
[4] = Cytotoxicity against human NCI-ADR-RES cells; method in brief: as §1
HL-60(TB) = assay: Cytotoxicity against human HL-60(TB) cells
Method in brief: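 Tested within the NCI 60-cell-line screen, with GI50 as the read-out. Values are the average of two independent experiments. The lowest concentration tested was 10 nM.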

NCI-H460 = assay: Cytotoxicity against human NCI-H460 cells; method in brief: as §1
A549 = assay: Cytotoxicity against human A549 cells; method in brief: as §1
HOP-62 = assay: Cytotoxicity against human HOP62 cells; method in brief: as §1
[5] = Cytotoxicity against human OVCAR5 cells; method in brief: as §1
KM12 = assay: Cytotoxicity against human KM12 cells; method in brief: as §1
TK-10 = assay: Cytotoxicity against human TK10 cells; method in brief: as §2
SF-539 = assay: Cytotoxicity against human SF539 cells; method in brief: as §1
HCT-116 = assay: Cytotoxicity against human HCT116 cells; method in brief: as §1
PC-3 = assay: Cytotoxicity against human PC3 cells; method in brief: as §1
SNB-19 = assay: Cytotoxicity against human SNB19 cells; method in brief: as §1
NCI-H322M = assay: Cytotoxicity against human NCI-H322M cells; method in brief: as §1
[6] = Cytotoxicity against human HCT15 cells; method in brief: as §1
SF-268 = assay: Cytotoxicity against human SF268 cells; method in brief: as §1
[7] = read-out: pLC50 (the source's name) (converted)

COc1cc(/C=C/c2cc(O)c3c(c2)C[C@@H]2C(C)(C)[C@H](O)CC[C@@]2(C)O3)cc2[nH]cc(CC=C(C)C)c12
GI50 (CAKI-1): 0.245 µM | LC50 (CAKI-1): 79.4 µM | TGI (CAKI-1; read-out: pTGI (converted)): 17 µM | GI50 (COLO 205): 4.17 µM | CC50 (COLO 205; [7]): 21.4 µM | TGI (COLO 205; read-out: pTGI (converted)): 9.33 µM | GI50 (SN12C): 8.51 µM | LC50 (SN12C): 75.9 µM | TGI (SN12C; read-out: pTGI (converted)): 45.7 µM | GI50 (DU-145): 5.25 µM | LC50 (50% lethal concentration) (DU-145): 64.6 µM | TGI (DU-145; read-out: pTGI (converted)): 39.8 µM | GI50 ([1]; UACC-62): 0.1 µM | CC50 ([1]; UACC-62, read-out: pLC50 (the source's name) (converted)): 33.9 µM | TGI ([1]; UACC-62, read-out: pTGI (converted)): 0.955 µM | GI50 (HT-29): 0.832 µM | CC50 (HT-29; [7]): 21.4 µM | TGI (HT-29; read-out: pTGI (converted)): 5.37 µM | GI50 (SF-295; read-out: GI50): < 0.023 µM | GI50 (SF-295; read-out: pGI50 (converted)): 0.0234 µM | CC50 (SF-295; [7]): 6.46 µM | TGI (SF-295; read-out: pTGI (converted)): 0.115 µM | GI50 (IGROV-1): 5.01 µM | CC50 (IGROV-1; [7]): 89.1 µM | TGI (IGROV-1; read-out: pTGI (converted)): 45.7 µM | GI50 ([2]; UACC-257): 14.5 µM | CC50 ([2]; UACC-257, read-out: pLC50 (the source's name) (converted)): 77.6 µM | TGI ([2]; UACC-257, read-out: pTGI (converted)): 49 µM | GI50 (MDA-MB-435): 0.437 µM | CC50 (MDA-MB-435; [7]): 95.5 µM | TGI (MDA-MB-435; read-out: pTGI (converted)): 38 µM | GI50 (MCF7): 0.537 µM | LC50 (MCF7): 55 µM | TGI (MCF7; read-out: pTGI (converted)): 12.3 µM | GI50 (SK-MEL-5): 1.23 µM | CC50 (SK-MEL-5; [7]): 7.08 µM | TGI (SK-MEL-5; read-out: pTGI (converted)): 2.14 µM | GI50 (SR): 0.155 µM | CC50 (SR; [7]): > 100 µM | TGI (SR; read-out: pTGI (converted)): 32.4 µM | GI50 (LOX IMVI): 0.282 µM | CC50 (LOX IMVI; [7]): 30.9 µM | TGI (LOX IMVI; read-out: pTGI (converted)): 6.61 µM | GI50 (CCRF-CEM): 0.0871 µM | CC50 (CCRF-CEM; [7]): > 100 µM | TGI (CCRF-CEM; read-out: pTGI (converted)): 14.8 µM | GI50 (BT-549): 0.479 µM | CC50 (BT-549; [7]): 67.6 µM | TGI (BT-549; read-out: pTGI (converted)): 41.7 µM | GI50 (T47D): 8.13 µM | CC50 (T47D; [7]): > 100 µM | TGI (T47D; read-out: pTGI (converted)): 39.8 µM | GI50 (A498): 0.0661 µM | CC50 (A498; [7]): 44.7 µM | TGI (A498; read-out: pTGI (converted)): 2.69 µM | GI50 (MDA-MB-231): 0.891 µM | LC50 (MDA-MB-231): 45.7 µM | TGI (MDA-MB-231; read-out: pTGI (converted)): 9.77 µM | GI50 (SK-MEL-2): 0.105 µM | CC50 (SK-MEL-2; [7]): 50.1 µM | TGI (SK-MEL-2; read-out: pTGI (converted)): 5.25 µM | GI50 (MOLT-4): 0.105 µM | CC50 (MOLT-4; [7]): > 100 µM | TGI (MOLT-4; read-out: pTGI (converted)): 2.57 µM | GI50 (786-0): 0.01 µM | LC50 (concentration killing 50% of cells) (786-0): 21.4 µM | TGI (786-0; read-out: pTGI (converted)): 2.45 µM | GI50 (HCC 2998): 6.03 µM | CC50 (HCC 2998; [7]): 67.6 µM | TGI (HCC 2998; read-out: pTGI (converted)): 37.2 µM | GI50 (SNB-75): 0.01 µM | CC50 (SNB-75; [7]): 64.6 µM | TGI (SNB-75; read-out: pTGI (converted)): 10.5 µM | GI50 (SK-OV-3): 4.68 µM | LC50 (SK-OV-3): 77.6 µM | TGI (SK-OV-3; read-out: pTGI (converted)): 39.8 µM | GI50 (ACHN): 3.63 µM | LC50 (concentration killing 50% of cells) (ACHN): 61.7 µM | TGI (ACHN; read-out: pTGI (converted)): 38 µM | GI50 ([3]; OVCAR-4): 10.7 µM | CC50 ([3]; OVCAR-4, read-out: pLC50 (the source's name) (converted)): 77.6 µM | TGI ([3]; OVCAR-4, read-out: pTGI (converted)): 47.9 µM | GI50 (U-251): 0.01 µM | CC50 (U-251; [7]): 60.3 µM | TGI (U-251; read-out: pTGI (converted)): 32.4 µM | GI50 [4]: 7.59 µM | CC50 [4, 7]: 85.1 µM | TGI ([4]; read-out: pTGI (converted)): 46.8 µM | GI50 (HL-60(TB)): 0.0646 µM | CC50 (HL-60(TB); [7]): 79.4 µM | TGI (HL-60(TB); read-out: pTGI (converted)): 18.2 µM | GI50 (NCI-H460): 0.209 µM | CC50 (NCI-H460; [7]): 66.1 µM | TGI (NCI-H460; read-out: pTGI (converted)): 26.9 µM | GI50 (A549): 2.4 µM | CC50 (A549; [7]): 67.6 µM | TGI (A549; read-out: pTGI (converted)): 38.9 µM | GI50 (HOP-62): 0.0501 µM | CC50 (HOP-62; [7]): 40.7 µM | TGI (HOP-62; read-out: pTGI (converted)): 1.7 µM | GI50 ([5]; OVCAR-5): 5.37 µM | CC50 ([5]; OVCAR-5, read-out: pLC50 (the source's name) (converted)): 60.3 µM | TGI ([5]; OVCAR-5, read-out: pTGI (converted)): 30.2 µM | GI50 (KM12): 2.95 µM | CC50 (KM12; [7]): 33.1 µM | TGI (KM12; read-out: pTGI (converted)): 10.2 µM | GI50 (TK-10): 8.32 µM | LC50 (TK-10): 69.2 µM | TGI (TK-10; read-out: pTGI (converted)): 40.7 µM | GI50 (SF-539): 0.01 µM | CC50 (SF-539; [7]): 24.5 µM | TGI (SF-539; read-out: pTGI (converted)): 4.47 µM | GI50 (HCT-116): 0.339 µM | CC50 (HCT-116; [7]): 64.6 µM | TGI (HCT-116; read-out: pTGI (converted)): 36.3 µM | GI50 (PC-3): 1.32 µM | LC50 (PC-3): > 100 µM | TGI (PC-3; read-out: pTGI (converted)): 43.7 µM | GI50 (SNB-19): 0.575 µM | CC50 (SNB-19; [7]): 64.6 µM | TGI (SNB-19; read-out: pTGI (converted)): 35.5 µM | GI50 (NCI-H322M): 18.2 µM | CC50 (NCI-H322M; [7]): 77.6 µM | TGI (NCI-H322M; read-out: pTGI (converted)): 49 µM | GI50 ([6]; HCT-15): 0.209 µM | CC50 ([6]; HCT-15, read-out: pLC50 (the source's name) (converted)): 36.3 µM | TGI ([6]; HCT-15, read-out: pTGI (converted)): 4.9 µM | GI50 (SF-268): 0.851 µM | CC50 (SF-268; [7]): 69.2 µM | TGI (SF-268; read-out: pTGI (converted)): 38.9 µM
